Reference: ChEMBL document CHEMBL1126908, “Synthesis and evaluation of new 6-amino-substituted benzo[c]phenanthridine derivatives” (J Med Chem, 1993)
Converted amounts (≈) assume the structure as drawn.

How the values were obtained:
[1] = Cytotoxicity was measured on human mammary adenocarcinoma cells(Calc 18); type: functional, cell-based
Summary of the method: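 Human mammary adenocarcinoma Calc 18 cells exposed to various drug concentrations for 96 h at 37 °C. Viability read by neutral red staining. IC50 is the concentration giving 50% growth inhibition.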

[2] = target: DNA topoisomerase 2-beta (Homo sapiens) (UniProt Q02880); assay: Inhibition of topoisomerase II; conditions: Bos taurus
Chain of DNA topoisomerase 2-beta (Homo sapiens) (Q02880 whole entry): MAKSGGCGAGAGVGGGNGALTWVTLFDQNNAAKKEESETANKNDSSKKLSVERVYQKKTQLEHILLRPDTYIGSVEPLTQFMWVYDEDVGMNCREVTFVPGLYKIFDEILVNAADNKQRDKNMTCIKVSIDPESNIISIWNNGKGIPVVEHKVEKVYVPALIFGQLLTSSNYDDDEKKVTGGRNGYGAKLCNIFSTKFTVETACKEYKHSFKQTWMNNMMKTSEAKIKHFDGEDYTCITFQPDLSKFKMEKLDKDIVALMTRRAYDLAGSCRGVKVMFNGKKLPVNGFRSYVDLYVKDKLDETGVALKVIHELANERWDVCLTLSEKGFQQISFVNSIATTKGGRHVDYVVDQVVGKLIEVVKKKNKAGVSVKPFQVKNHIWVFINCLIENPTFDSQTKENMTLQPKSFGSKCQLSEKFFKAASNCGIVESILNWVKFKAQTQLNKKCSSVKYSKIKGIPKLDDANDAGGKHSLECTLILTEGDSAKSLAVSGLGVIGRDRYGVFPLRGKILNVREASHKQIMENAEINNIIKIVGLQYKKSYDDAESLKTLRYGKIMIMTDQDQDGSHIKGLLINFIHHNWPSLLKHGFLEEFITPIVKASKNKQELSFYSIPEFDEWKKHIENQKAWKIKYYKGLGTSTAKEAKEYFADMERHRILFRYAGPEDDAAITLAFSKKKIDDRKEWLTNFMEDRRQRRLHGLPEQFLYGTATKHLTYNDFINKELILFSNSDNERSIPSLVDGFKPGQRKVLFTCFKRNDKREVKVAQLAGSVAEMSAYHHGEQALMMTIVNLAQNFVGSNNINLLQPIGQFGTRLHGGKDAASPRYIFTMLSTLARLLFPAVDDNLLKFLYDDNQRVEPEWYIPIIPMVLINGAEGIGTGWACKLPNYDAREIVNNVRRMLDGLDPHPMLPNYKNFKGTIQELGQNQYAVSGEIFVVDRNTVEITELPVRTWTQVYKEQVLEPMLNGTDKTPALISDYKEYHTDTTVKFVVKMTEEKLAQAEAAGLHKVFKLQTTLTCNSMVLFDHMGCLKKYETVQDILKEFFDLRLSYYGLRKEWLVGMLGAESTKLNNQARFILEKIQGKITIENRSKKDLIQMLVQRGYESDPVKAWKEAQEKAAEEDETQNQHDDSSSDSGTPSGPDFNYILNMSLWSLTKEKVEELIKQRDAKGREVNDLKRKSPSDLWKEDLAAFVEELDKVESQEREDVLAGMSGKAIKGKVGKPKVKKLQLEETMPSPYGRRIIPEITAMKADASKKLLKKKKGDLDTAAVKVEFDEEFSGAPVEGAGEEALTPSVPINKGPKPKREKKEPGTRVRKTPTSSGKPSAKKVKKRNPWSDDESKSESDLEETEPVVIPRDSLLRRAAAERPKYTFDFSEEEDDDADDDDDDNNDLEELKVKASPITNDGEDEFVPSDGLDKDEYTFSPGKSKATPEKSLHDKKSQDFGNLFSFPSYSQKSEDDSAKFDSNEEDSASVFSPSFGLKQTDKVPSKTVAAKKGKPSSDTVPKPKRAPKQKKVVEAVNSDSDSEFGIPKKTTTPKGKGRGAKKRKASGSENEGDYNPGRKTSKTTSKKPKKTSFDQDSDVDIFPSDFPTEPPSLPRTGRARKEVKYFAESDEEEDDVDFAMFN
Summary of the method: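 Topoisomerase I or II purified from calf thymus, tested in a DNA cleavage assay. Read-out is the minimal inhibitory concentration (μM), meaning the lowest concentration that gives detectable stimulation of DNA cleavage.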

L1210 = assay: Cytotoxicity against murine lymphoblastic leukemia cells (L1210).; type: functional, cell-based; conditions: Mus musculus
Summary of the method: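 Murine L1210 cells grown in Dulbecco's MEM with 10% fetal calf serum at 37 °C, 5% CO2. Cells seeded, then after 24 h compounds added in duplicate at various concentrations and incubated 24 h. Cells counted by Coulter counter. IC50 taken as the dose giving 50% growth inhibition, extrapolated from regression curves of non-toxic experimental points.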

[3] = The ratio of the mean survival time of treated animals on the mean survival time of controls multiplied by 100.It is measured at dose of 20 mg/kg; T/C value; type: functional
Summary of the method: (§1)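 Female BDF1 mice inoculated IP with 10⁶ P388 leukemia cells on day 0, with 10 controls and 6 mice per test group. Compounds given IP as 0.2-mL PBS solutions on days 1, 3 and 7. T/C = mean survival time of treated mice / mean survival time of controls × 100.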

[4] = The ratio of the mean survival time of treated animals on the mean survival time of controls multiplied by 100.It is measured at dose of 5 mg/kg; T/C value; type: functional; summary of the method: as §1
[5] = The ratio of the mean survival time of treated animals on the mean survival time of controls multiplied by 100.It is measured at dose of 10 mg/kg; T/C value; type: functional; summary of the method: as §1
P388 [6] = assay: (§2) Cytotoxicity was measured on murine leukemia p388; type: functional, cell-based; conditions: Mus musculus
Summary of the method: (§3)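 Cells (P388, or camptothecin-resistant P388 CPT0.3) incubated 96 h at 37 °C with various drug concentrations. Viability read by neutral red staining. IC50 taken as the concentration giving 50% growth inhibition.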

P388 [7] = assay: (§4) Cytotoxicity was measured on murine leukemia p388 CPT 0.3; type: functional; conditions: Mus musculus; summary of the method: as §3
P388 [8] = assay: as §4; type: functional, cell-based; conditions: Mus musculus; summary of the method: as §3
[9] = The ratio of the mean survival time of treated animals on the mean survival time of controls multiplied by 100.It is measured at dose of 100 mg/kg; T/C value; type: functional; summary of the method: as §1
P388 [10] = assay: as §2; type: functional; conditions: Mus musculus; summary of the method: as §3
[11] = test system: P388 leukemia cells (Mus musculus); assay: Cytotoxicity was measured on cultured murine leukemia cells (P388)
[12] = The ratio of the mean survival time of treated animals on the mean survival time of controls multiplied by 100.It is measured at dose of 40 mg/kg; T/C value; type: functional; summary of the method: as §1

| Structure (SMILES) | IC50 [1] [nM] | MIC [2] [µM] | IC50 (L1210) [nM] | further results |
| --- | --- | --- | --- | --- |
| COc1ccc2c(c1)c(NCCN(C)C)nc1c3ccc(O)cc3ccc21 | 1500 | 10 (≈ 3.61 µg/mL) |  |  |
| CN(C)CCCNc1nc2c3ccc(O)cc3ccc2c2ccccc12 | 3000 | > 10 | 2600 |  |
| CN(C)CCNc1nc2c3cc(O)ccc3ccc2c2ccccc12 | 3000 | 10 (≈ 3.31 µg/mL) | 500 | Ratio [3]: 102; Ratio [4]: 92; Ratio [5]: 83 |
| CN(C)CCNc1nc2c3ccc(O)cc3ccc2c2ccc(O)cc12 | 1000 | 3 (≈ 1.04 µg/mL) | 500 | Ratio [3]: 111; Ratio [4]: 119; Ratio [5]: 111 |
| COc1ccc2c(ccc3c4ccc(OC)cc4c(NCCN(C)C)nc23)c1 | 1500 | 10 (≈ 3.75 µg/mL) | 1700 |  |
| COc1cc2c(ccc3c4cc(OC)c(OC)cc4c[n+](C)c23)cc1O.[Cl-] [FAGARONINE] |  |  | 2000 | IC50 (P388 [6]): 2000 nM; IC90 (P388 [7]): > 10000 nM; IC50 (P388 [8]): > 10000 nM; Ratio [9]: 265; IC90 (P388 [10]): 6000 nM |
| COc1cc2ccc3c4cc(OC)c(OC)cc4c(NCCN(C)C)nc3c2cc1OC | 3000 | > 10 | > 5000 |  |
| COc1ccc2c(ccc3c4ccccc4c(NCCN(C)C)nc23)c1 | 3000 | 10 (≈ 3.45 µg/mL) | 3000 |  |
| CC[C@@]1(O)C(=O)OCc2c1cc1n(c2=O)Cc2cc3ccccc3nc2-1 [CAMPTOTHECIN] |  | > 100 |  | IC50 [11]: 15 nM |
| CN(C)CCNc1nc2c3ccc(O)cc3ccc2c2ccccc12 | 1000 | 1 (≈ 0.331 µg/mL) | 500 | Ratio [3]: 118; Ratio [4]: 93; Ratio [12]: 101; Ratio [5]: 138 |
| COc1cc([C@@H]2c3cc4c(cc3[C@@H](O[C@@H]3O[C@@H]5CO[C@@H](C)O[C@H]5[C@H](O)[C@H]3O)[C@H]3COC(=O)[C@H]23)OCO4)cc(OC)c1O |  | 0.1 (≈ 0.0589 µg/mL) |  |  |
| CN(C)CCCNc1nc2c3ccc(O)cc3ccc2c2ccc(O)cc12 | > 10000 | 10 (≈ 3.61 µg/mL) | 4500 |  |
| CN(C)CCNc1nc2c3ccccc3ccc2c2ccccc12 |  |  | > 90000 |  |
| COc1ccc2ccc3c4ccccc4c(NCCN(C)C)nc3c2c1 |  |  | 2500 |  |
| CN(C)CCCNc1nc2c3cc(O)ccc3ccc2c2ccccc12 | 2500 | > 10 | 3400 | Ratio [3]: 73; Ratio [4]: 91; Ratio [5]: 90 |
| COc1ccc2c(ccc3c4ccccc4c(NCCCN(C)C)nc23)c1 | 2500 | > 10 | 3400 |  |
| COc1ccc2c(ccc3c4ccc(OC)cc4c(NCCCN(C)C)nc23)c1 | 3000 | > 10 | 2500 |  |
| COc1ccc2ccc3c4ccccc4c(NCCCN(C)C)nc3c2c1 |  |  | 2600 |  |
| COc1cc2c(NCCN(C)C)nc3c4cc5c(cc4ccc3c2cc1OC)OCO5 | 600 | 1 (≈ 0.419 µg/mL) | 300 | Ratio [3]: 92; IC50 (P388 [6]): 900 nM; IC90 (P388 [7]): 3500 nM; IC50 (P388 [8]): 150 nM; Ratio [4]: 99; Ratio [5]: 103; IC90 (P388 [10]): 3500 nM |
